Measurements as given in PMC8978969 (RSC Advances, 2022).
Converted amounts (≈) assume the structure as drawn. “And” between values parts separate entries of the source, which are not always exact repeats. Equal values may be shown once. Values belong to the compound of their own block, whether it stands above or below them.

Columns and labels:
[1] = Partition coefficients by shake-flask method; format: physicochemical
Procedure, shortened: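 Shake-flask method per OECD guidelines. n-Octanol and ultrapure water were mutually saturated by 24 h in a thermostat shaker, then 72 h standing. After partitioning, phases were centrifuged to separate completely, and drug in each phase was measured by HPLC to give logP. For logD7.4, 0.01 M PBS pH 7.4 replaced water, with otherwise identical steps.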

[2] = Solution stability assay; format: physicochemical; conditions: 37 °C
[3] = 24 h kinetic saturation solubilities; format: physicochemical
[4] = Gastrointestinal tract parallel artificial membrane permeability assay; format: in vitro ADME; conditions: PAMPA
Procedure, shortened: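 Donor solutions were made in Tris buffer pH 6.5 at several drug concentrations starting from 150 μg ml−1. The acceptor-well hydrophobic filter (0.45 μm) was coated with 2% soybean L-α-phosphatidylcholine in n-dodecane, and the acceptor held Tris buffer pH 7.4. The sandwich was incubated 16 h at room temperature. Receiver solution was quantified by HPLC, n = 6. Papp (cm s−1) was calculated from a published equation.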

[5] = Equilibrium solubility; format: physicochemical; conditions: for solubility at 24 h: thermodynamic from solid
[6] = Cytotoxicity test; format: cell-based; conditions: human, Caco-2 cells
Procedure, shortened: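 Caco-2 cells were grown in DMEM with 10% FBS and 1% penicillin/streptomycin at 37 °C in 5% CO2. Cells were seeded at 4 × 10^3 per well and left 16 h. Test compounds were dissolved in DMSO and serially diluted in DMEM, then applied for 24 h. CCK-8 was added for 3 h and absorbance read at 450 nm. IC50 was derived from a concentration–survival plot, mean ± SD of triplicates.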

logD ([1]; n-octanol/PBS 7.4, pH 7.4): 0.45 ± 0.01 | logP ([1]; n-octanol/water): 1.71 ± 0.03 | Solution stability in SIF ([2]; SIF, whole experiment period (24 h)): relatively stable | Initial content remained at 24 h ([2]; pH 7.4 buffer (PBS 7.4), 20 μg ml^−1 GLI, 24 h): zero | solubility kinetic at 12 h ([3]; Milli-Q water): 40.3 µg/mL (≈ 125 µM) | Time within which peak concentration was achieved ([3]; PBS 7.4, SIF and FaSSIF): ≤ 6 h | Time of peak concentration ([3]; water): 4 h | Papp at 16 h, 150 μg ml^−1 [4]: 2.46 ×10⁻⁶ cm/s | solubility at 24 h ([5]; FaSSIF, 37 °C, pH 6.5, fassif): 196 ± 3.32 µg/mL (≈ 606 µM) | solubility at 24 h ([5]; FeSSIF, 37 °C, pH 5, fessif): 30.1 ± 1.07 µg/mL (≈ 93.2 µM) | solubility at 24 h ([5]; Milli-Q water, 37 °C, water): 43.5 ± 1.67 µg/mL (≈ 135 µM) | solubility at 24 h ([5]; PBS 7.4, 37 °C, pH 7.4, aqueous buffer): 1590 ± 103 µg/mL (≈ 4910 µM) | solubility at 24 h ([5]; SIF, 37 °C, pH 6.8, fassgf or other biorelevant): 584 ± 23 µg/mL (≈ 1810 µM) | solubility thermodynamic at 24 h ([5]; Tris buffer pH 6.5, pH 6.5): 178 µg/mL (≈ 550 µM) | solubility at 24 h ([5]; blank FaSSIF, 37 °C, pH 6.5, aqueous buffer): 190.6 ± 0.63 µg/mL (≈ 589 µM) | solubility at 24 h ([5]; blank FeSSIF, 37 °C, pH 5, aqueous buffer): 28.7 ± 0.99 µg/mL (≈ 88.7 µM)
Compound: Cc1ccc(S(=O)(=O)NC(=O)NN2CC3CCCC3C2)cc1 (stereo not drawn) [GLI, Gliclazide]
IC50 at 24 h [6]: 20.8 ± 1.11 mM

log D7.4 ([1]; n-octanol/PBS 7.4, 37 °C): 0.69 ± 0.02 | log P ([1]; n-octanol/water, 37 °C): 2.72 ± 0.24 | Solubility, FaSSIF ([5]; FaSSIF (pH 6.5), 37 °C, as GLI, n = 3, mean ± SD): 34.53 ± 2.79 µg/mL | Solubility, PBS 7.4 ([5]; PBS pH 7.4, 37 °C, as GLI, n = 3, mean ± SD): 301.87 ± 6.82 µg/mL | Solubility, SIF ([5]; SIF (pH 6.8), 37 °C, as GLI, n = 3, mean ± SD): 102.43 ± 11.54 µg/mL | Solubility, Blank FaSSIF ([5]; blank FaSSIF, 37 °C, as GLI, n = 3, mean ± SD): 32.14 ± 1.56 µg/mL | Solubility, Water ([5]; water, 37 °C, 24 h, as GLI, n = 3, mean ± SD): 1.5 µg/mL and 1.51 ± 0.13 µg/mL
Compound: Gliclazide tributyl(tetradecyl)phosphonium ionic liquid [[P6,6,6,14][GLI]]
